Here are results for 5 molecules from publication PMC2741613 (Journal of the American Chemical Society, 2009).

Molecules are shown by their SMILES. Read-outs that look alike come from different tables or passages of the source. Non-standard residues stand in square brackets, D forms with d. Residues, ends and D or L forms follow the SMILES beside them. F2Pmp = N[CH](Cc1ccc(C(F)(F)P(=O)(O)O)cc1)C(=O)O

For one assay, the target named is T1, TC-PTP (Homo sapiens, UniProt P17706).
T1 sequence (P17706 1-415): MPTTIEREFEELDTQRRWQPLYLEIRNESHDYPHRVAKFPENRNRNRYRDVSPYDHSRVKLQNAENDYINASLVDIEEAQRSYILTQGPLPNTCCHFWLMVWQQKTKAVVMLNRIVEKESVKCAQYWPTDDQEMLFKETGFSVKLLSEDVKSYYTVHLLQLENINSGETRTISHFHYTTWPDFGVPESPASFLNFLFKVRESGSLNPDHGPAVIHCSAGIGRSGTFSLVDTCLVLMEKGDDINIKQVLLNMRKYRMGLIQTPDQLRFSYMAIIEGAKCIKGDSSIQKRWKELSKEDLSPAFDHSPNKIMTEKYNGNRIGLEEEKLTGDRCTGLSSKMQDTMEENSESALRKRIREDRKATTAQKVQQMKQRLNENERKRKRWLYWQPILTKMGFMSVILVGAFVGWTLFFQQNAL
The assay is described as follows: TC-PTP-catalyzed pNPP hydrolysis inhibition. The class given is biochemical. Conditions: for IC50: pNPP 2 mM, pH 7.0, 25 °C; for fold enhancement relative to parent compound 5: IC50/affinity for TC-PTP versus compound 5. A digest of the protocol:
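IC50: enzyme added last (10 nM or 0.4 nM final) to 2 mM pNPP (Km) plus varied test compound, 30 min at room temperature, NaOH quench, A405. Reversibility: enzyme preincubated with test compound 30 min before pNPP. Mode/Ki: 0.4 nM enzyme, varied pNPP and inhibitor, kinetic fit.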

The test system of assay [1] is tyrosine phosphorylation of EGFR in PTP1B−/− mouse embryo fibroblast cells. Briefly: EGF-stimulated EGFR phosphorylation in cells. It is filed as cell-based. The following applies: 200 nM. The method in brief: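 PTP1B−/− mouse embryo fibroblasts were given test compound for 2 hr, then EGF 2 ng/mL for 10 min. Lysis in HEPES pH 7.4 buffer with pervanadate, fluoride and protease inhibitors, cleared at 15,000 rpm for 10 min, protein by BCA. EGFR immunoprecipitated from 1 mg lysate (4 °C, 2 h; protein A/G 2 h). SDS-PAGE, anti-pTyr immunoblot, ECL detection.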

The IC50 is the point on the concentration scale where inhibition reaches its midpoint.

For the molecule `O=C(N[C@@H](Cc1ccc(C(F)(F)P(=O)(O)O)cc1)C(=O)O)OCC1c2ccccc2-c2ccccc21` [Fmoc-F2Pmp-OH, reference compound], at TC-PTP (read-out: IC50 for TC-PTP), the half-inhibitory concentration (IC50) stood at 20 µM. Take `CCc1ccc(C(=O)NCCCCC(NC(=O)C(Cc2ccc(C(F)(F)P(=O)(O)O)cc2)NC(=O)C(Cc2ccccc2)NC(C)=O)C(N)=O)cc1` (stereo not shown) [Compound 7]: the “fold enhancement relative to parent compound 5” value on TC-PTP stood at 77 fold.

Consider `CCc1ccc(C(=O)NCCCCC(NC(=O)C(Cc2ccc(C(F)(F)P(=O)(O)O)cc2)NC(C)=O)C(N)=O)cc1` (stereo not shown) [Compound 6], for which the “fold enhancement relative to parent compound 5” value on TC-PTP came out at 12.5 fold. For the same molecule, at TC-PTP (read-out: IC50 for the TC-PTP-catalyzed reaction), the half-inhibitory concentration (IC50) is 0.16 ± 0.02 µM.

With `CC(=O)NCCCCC(NC(=O)C(Cc1ccc(C(F)(F)P(=O)(O)O)cc1)NC(C)=O)C(N)=O` (stereo not shown) [Compound 5] (Ac-[F2Pmp]-Lys(Ac)-NH2; configuration not given here), the IC50 at TC-PTP (read-out: IC50 for TC-PTP) was 2 µM. Take `CCc1ccc(C(=O)NCCCCC(NC(=O)C(Cc2ccccc2)NC(=O)C(Cc2ccccc2)NC(=O)COC2CC(C)CCC2C(C)C)C(N)=O)cc1` (stereo not shown) [Compound 9]: the IC50 at TC-PTP (read-out: IC50 for TC-PTP) was more than 1 µM. Also, the “effect on EGFR phosphorylation” value in assay [1] is reported as “no effect”.
